Experimental data: ChEMBL document CHEMBL2331322, “Synthesis and antimicrobial activity of some new benzo and naphthonitrile derivatives” (2013)
≈ marks a conversion by molar mass, not a printed value.

Key:
Type in all cases: functional
Fusarium oxysporum [1] = experiment: Antimicrobial activity against Fusarium oxysporum after 48 hrs by microdilution susceptibility test
Summary of the method: (§1)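 MIC was determined by broth microdilution, using Müller–Hinton broth for bacteria and Sabouraud liquid medium for fungi. Stocks were made in DMF and serially diluted twofold. Wells were inoculated at 10⁶ CFU/mL and plates incubated at 36 °C for 24–48 h, with controls included. Only compounds giving agar-diffusion zones >14 mm were tested.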

Botrytis fabae [2] = experiment: Antimicrobial activity against Botrytis fabae at 1 mg/mL […] by agar disc diffusion method; settings: read-out: DIZ
Bacillus thuringiensis [3] = experiment: Antimicrobial activity against Bacillus thuringiensis after 24 hrs by microdilution susceptibility test; summary of the method: as §1
Pseudomonas aeruginosa [4] = experiment: Antimicrobial activity against Pseudomonas aeruginosa at 1 mg/mL after 24 hrs by agar disc diffusion method; settings: read-out: DIZ
Summary of the method: (§2)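 Sterile 5 mm filter paper disks were impregnated with test solution in DMF (1 mg/mL) and placed on agar plates seeded with the test organism, in triplicate. Bacteria were incubated at 37 °C for 24 h and fungi for […] (so in the source). The read-out was the average inhibition zone diameter around the disks, in mm.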

Bacillus subtilis [5] = experiment: Antimicrobial activity against Bacillus subtilis after 24 hrs by microdilution susceptibility test; summary of the method: as §1
Bacillus subtilis [6] = experiment: Antimicrobial activity against Bacillus subtilis at 1 mg/mL after 24 hrs by agar disc diffusion method; settings: read-out: DIZ; summary of the method: as §2
Fusarium oxysporum [7] = experiment: Antimicrobial activity against Fusarium oxysporum at 1 mg/mL after 48 hrs by agar disc diffusion method; settings: read-out: DIZ; summary of the method: as §2
Escherichia coli [8] = experiment: Antimicrobial activity against Escherichia coli at 1 mg/mL after 24 hrs by agar disc diffusion method; settings: read-out: DIZ; summary of the method: as §2
Escherichia coli [9] = experiment: Antimicrobial activity against Escherichia coli after 24 hrs by microdilution susceptibility test; summary of the method: as §1
Botrytis fabae [10] = experiment: Antimicrobial activity against Botrytis fabae after 48 hrs by microdilution susceptibility test; summary of the method: as §1
Bacillus thuringiensis [11] = experiment: Antimicrobial activity against Bacillus thuringiensis at 1 mg/mL after 24 hrs by agar disc diffusion method; settings: read-out: DIZ; summary of the method: as §2
Pseudomonas aeruginosa [12] = experiment: Antimicrobial activity against Pseudomonas aeruginosa after 24 hrs by microdilution susceptibility test; summary of the method: as §1

SMILES | MIC (Fusarium oxysporum [1]) | zone of inhibition at 1000 µg/mL (Botrytis fabae [2]) | MIC (Bacillus thuringiensis [3]) | zone of inhibition at 1000 µg/mL (Pseudomonas aeruginosa [4]) | MBC (Bacillus subtilis [5]) | MIC (Bacillus subtilis [5]) | zone of inhibition at 1000 µg/mL (Bacillus subtilis [6]) | zone of inhibition at 1000 µg/mL (Fusarium oxysporum [7]) | zone of inhibition at 1000 µg/mL (Escherichia coli [8]) | MBC (Escherichia coli [9]) | MIC (Escherichia coli [9]) | MIC (Botrytis fabae [10]) | zone of inhibition at 1000 µg/mL (Bacillus thuringiensis [11]) | MIC (Pseudomonas aeruginosa [12])
COc1ccc(C2C(C#N)c3ccccc3C(=N)C2(C#N)C#N)cc1 (stereo not drawn) | 50 µg/mL (≈ 153 µM) | 20 mm | 100 µg/mL (≈ 306 µM) | 26 mm | 200 µg/mL (≈ 613 µM) | 100 µg/mL (≈ 306 µM) | 15 mm | 19 mm | 31 mm | 200 µg/mL (≈ 613 µM) | 100 µg/mL (≈ 306 µM) | 100 µg/mL (≈ 306 µM) | 18 mm | 100 µg/mL (≈ 306 µM)
N#Cc1ccccc1C(C#N)/N=N/c1ccc(Cl)cc1 (stereo not drawn) | 6.25 µg/mL (≈ 22.3 µM) | 39 mm | 6.25 µg/mL (≈ 22.3 µM) | 35 mm | 50 µg/mL (≈ 178 µM) | 3.12 µg/mL (≈ 11.1 µM) | 42 mm | 38 mm | 37 mm | 200 µg/mL (≈ 712 µM) | 6.25 µg/mL (≈ 22.3 µM) | 6.25 µg/mL (≈ 22.3 µM) | 38 mm | 12.5 µg/mL (≈ 44.5 µM)
N#CCc1ccccc1C#N | 50 µg/mL (≈ 352 µM) | 15 mm | 50 µg/mL (≈ 352 µM) | 15 mm | 200 µg/mL (≈ 1410 µM) | 100 µg/mL (≈ 703 µM) | 15 mm | 14 mm | 16 mm | 200 µg/mL (≈ 1410 µM) | 100 µg/mL (≈ 703 µM) | 100 µg/mL (≈ 703 µM) | 15 mm | 100 µg/mL (≈ 703 µM)
COc1cc(/C=C(\C#N)c2ccccc2C#N)cc(OC)c1OC | 100 µg/mL (≈ 312 µM) | 20 mm | 100 µg/mL (≈ 312 µM) | 18 mm | 200 µg/mL (≈ 624 µM) | 100 µg/mL (≈ 312 µM) | 20 mm | 19 mm | 16 mm | 200 µg/mL (≈ 624 µM) | 100 µg/mL (≈ 312 µM) | 100 µg/mL (≈ 312 µM) | 15 mm | 100 µg/mL (≈ 312 µM)
N#C/C(=C\c1ccc(Cl)cc1)c1ccccc1C#N | 100 µg/mL (≈ 378 µM) | 26 mm | 50 µg/mL (≈ 189 µM) | 20 mm | 200 µg/mL (≈ 756 µM) | 50 µg/mL (≈ 189 µM) | 21 mm | 15 mm | 15 mm | 200 µg/mL (≈ 756 µM) | 100 µg/mL (≈ 378 µM) | 100 µg/mL (≈ 378 µM) | 20 mm | 100 µg/mL (≈ 378 µM)
N=c1[nH]c2nn(-c3ccc(Cl)cc3)nc2c2ccccc12 | 25 µg/mL (≈ 84.5 µM) | 15 mm | 25 µg/mL (≈ 84.5 µM) | 19 mm | 200 µg/mL (≈ 676 µM) | 25 µg/mL (≈ 84.5 µM) | 32 mm | 15 mm | 15 mm | 200 µg/mL (≈ 676 µM) | 50 µg/mL (≈ 169 µM) | 50 µg/mL (≈ 169 µM) | 38 mm | 50 µg/mL (≈ 169 µM)
CCOC(=O)c1c2[nH]c(=N)c3ccccc3c2nn1-c1ccc(Cl)cc1 | 25 µg/mL (≈ 68.2 µM) | 27 mm | 50 µg/mL (≈ 136 µM) | 33 mm | 200 µg/mL (≈ 545 µM) | 25 µg/mL (≈ 68.2 µM) | 33 mm | 16 mm | 25 mm | 200 µg/mL (≈ 545 µM) | 50 µg/mL (≈ 136 µM) | 50 µg/mL (≈ 136 µM) | 38 mm | 25 µg/mL (≈ 68.2 µM)
